ChEMBL document CHEMBL2439963, “Synthetic trimethyllysine receptors that bind histone 3, trimethyllysine 27 (H3K27me3) and disrupt its interaction with the epigenetic reader protein CBX7” (Bioorg Med Chem, 2013)

Key:
[1] = Inhibition of synthetic H3K27me3 peptide interaction to CBX7 after 15 mins by fluorescence polarization assay
How it was run: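 Calixarene was added at 0–10 mM, dissolved in water with 4 equiv NaOH. Incubated 15 min in the dark and read at ex 450/em 530 nm. mP was normalized to % complex, IC50 taken from a sigmoidal fit, triplicates averaged.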

[2] = Displacement of calixarene-LCG from synthetic H3K27me3 peptide
How it was run: (§1)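 Competitive lucigenin displacement: 0.5 µM lucigenin plus 1.25 µM calixarene in 0.01 M phosphate buffer pH 7.4, titrated with Ac-capped peptide (H3K27 0–1.5 mM; H3K27me3 0–0.5 mM). Emission read at λex 369 nm, λem 485 nm. Kd fitted by cubic competitive binding equations, with host–dye constant fixed from the prior direct titration. Duplicate determinations averaged.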

[3] = Displacement of calixarene-LCG from synthetic H3K27 peptide; how it was run: as §1
[4] = Displacement of calixarene-LCG from synthetic H3K27 peptide by isothermal titration calorimetry analysis
[5] = Displacement of calixarene-LCG from synthetic H3K27me3 peptide by isothermal titration calorimetry analysis

Row | SMILES | IC50 [1] [µM] | Kd [2] [µM] | Kd [3] [µM] | Kd [4] [µM] | Kd [5] [µM]
1 | Cc1ccc(S(=O)(=O)Nc2cc3c(O)c(c2)Cc2cc(S(=O)(=O)O)cc(c2O)Cc2cc(S(=O)(=O)O)cc(c2O)Cc2cc(S(=O)(=O)O)cc(c2O)C3)cc1 | > 2000 | > 100 | > 100 |  | 
2 | COc1cccc(-c2cc3c(O)c(c2)Cc2cc(S(=O)(=O)O)cc(c2O)Cc2cc(S(=O)(=O)O)cc(c2O)Cc2cc(S(=O)(=O)O)cc(c2O)C3)c1OC | 1700 | 2.13 | 25 |  | 
3 | O=[N+]([O-])c1cc2c(O)c(c1)Cc1cc(S(=O)(=O)O)cc(c1O)Cc1cc(S(=O)(=O)O)cc(c1O)Cc1cc(S(=O)(=O)O)cc(c1O)C2 | > 5000 | 10 | 30 |  | 
4 | O=S(=O)(O)c1cc2c(O)c(c1)Cc1cc(S(=O)(=O)O)cc(c1O)Cc1cc(S(=O)(=O)O)cc(c1O)Cc1cc(S(=O)(=O)O)cc(c1O)C2 | 2500 | 5.4 | 220 |  | 

Compounds with a lower IC50 [1], results first:

Row | IC50 [1] [µM] | Kd [2] [µM] | Kd [3] [µM] | Kd [4] [µM] | Kd [5] [µM] | SMILES
5 | 590 | 1.86 | 23 |  |  | NC(=O)c1ccc(-c2cc3c(O)c(c2)Cc2cc(S(=O)(=O)O)cc(c2O)Cc2cc(S(=O)(=O)O)cc(c2O)Cc2cc(S(=O)(=O)O)cc(c2O)C3)cc1
6 | 360 | 0.78 | 20 |  |  | COc1ccc(-c2cc3c(O)c(c2)Cc2cc(S(=O)(=O)O)cc(c2O)Cc2cc(S(=O)(=O)O)cc(c2O)Cc2cc(S(=O)(=O)O)cc(c2O)C3)cc1
7 | 230 | 0.34 | 2.7 |  |  | Cc1ccc(-c2cc3c(O)c(c2)Cc2cc(S(=O)(=O)O)cc(c2O)Cc2cc(S(=O)(=O)O)cc(c2O)Cc2cc(S(=O)(=O)O)cc(c2O)C3)cc1
8 | 370 | 0.88 | 11.3 |  |  | N#Cc1ccc(-c2cc3c(O)c(c2)Cc2cc(S(=O)(=O)O)cc(c2O)Cc2cc(S(=O)(=O)O)cc(c2O)Cc2cc(S(=O)(=O)O)cc(c2O)C3)cc1
9 | 470 | 0.7 | 13.3 |  |  | O=S(=O)(O)c1cc2c(O)c(c1)Cc1cc(S(=O)(=O)O)cc(c1O)Cc1cc(S(=O)(=O)O)cc(c1O)Cc1cc(Br)cc(c1O)C2
10 | 510 | 0.75 | 19 | 51.4 | 4.03 | O=S(=O)(O)c1cc2c(O)c(c1)Cc1cc(S(=O)(=O)O)cc(c1O)Cc1cc(S(=O)(=O)O)cc(c1O)Cc1cc(-c3ccccc3)cc(c1O)C2
